Measured values from ChEMBL document CHEMBL1140918, “Candidate selection and preclinical evaluation of N-tert-butyl isoquine (GSK369796), an affordable and effective 4-aminoquinoline antimalarial for the 21st century” (J Med Chem, 2009).
Calls of active or inactive are those of the source. No cut-off for these calls is given here.

Tests used:
[1] = test system: Plasmodium falciparum; test: Antimalarial activity against chloroquine-sensitive Plasmodium falciparum 3D7 in human erythrocytes after 48 hrs by [3H]hypoxanthine uptake; type: functional, organism-based
Summary of the method: (§1)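 P. falciparum grown in human erythrocytes in RPMI 1640 with 25 mM HEPES, 32 mM NaHCO3 and 10% human serum, gassed 3% O2/4% CO2/93% N2. Assay at 2% parasitemia, 0.5% hematocrit, drug stocks in DMSO diluted in medium, in triplicate. After 24 h at 37 °C, [3H]-hypoxanthine added and incubation continued 24 h. Scintillation counting; IC50 by probit interpolation of log dose-response, three independent experiments.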

[2] = test system: Plasmodium falciparum; test: Antimalarial activity against chloroquine-sensitive Plasmodium falciparum HB3 in human erythrocytes after 48 hrs by [3H]hypoxanthine uptake; type: functional, organism-based; summary of the method: as §1
[3] = test system: Plasmodium falciparum; test: Antimalarial activity against chloroquine-resistant Plasmodium falciparum K1 in human erythrocytes after 48 hrs by [3H]hypoxanthine uptake; type: functional, organism-based; summary of the method: as §1
[4] = test system: Plasmodium berghei; test: Antimalarial activity as reduced parasitaemia against Plasmodium berghei ANKA infected CD1 mice (Mus musculus) after 4 days; type: functional; settings: 96 h
Summary of the method: (§2)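 Standard Peters 4-day test in female age-matched CD1 mice, randomised into groups of 5. Mice were infected iv on day 0 with 6.4 × 10^6 or 10.0 × 10^6 parasites (P. berghei or P. yoelii) from infected donors. Peripheral-blood parasitaemia was read by flow cytometry at day 4 and compared with vehicle-treated groups. Doses ranged up to 40 mg/kg.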

[5] = test system: Plasmodium yoelii; test: Antimalarial activity as reduced parasitaemia against Plasmodium yoelii 17X infected CD1 mice (Mus musculus) after 4 days; type: functional; settings: 96 h
[6] = test system: Plasmodium yoelii; test: Antimalarial activity as ED100 in peripheral blood against Plasmodium yoelii 17X infected CD1 mice (Mus musculus) after 4 days; type: functional
[7] = test system: Heme; test: Binding affinity to heme in DMSO assessed as equilibrium constant by UV-visible spectrophotometry; design: scale not given here
Summary of the method: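 Haem titrations were run in buffered 40% DMSO so that haem stays monomeric and aggregation and μ-oxo dimer formation are minimised. Binding data were fitted mathematically to two alternative binding-process models to pick the best fit.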

[8] = test system: Plasmodium yoelii; test: Antimalarial activity as reduced parasitaemia at day 4 against Plasmodium yoelii 17X infected CD1 mice (Mus musculus) at 40 mg/kg; type: functional, organism-based; design: dose 40 mg/kg; summary of the method: as §2
[9] = test system: Heme; test: Binding affinity to heme in 12 mM SDS surfactant assessed as equilibrium constant by UV-visible spectrophotometry

**Q.** Which IC50 [1] does the source give for `CCN(CC)Cc1cc(Nc2ccnc3cc(Cl)ccc23)ccc1O.Cl` here?
**A.** Its IC50 is 11.2 nM.

**Q.** What about the IC50 [2] of the same molecule?
**A.** Its IC50 is 9.6 nM.

**Q.** What about the IC50 [3] of the same molecule?
**A.** The IC50 was 15.5 nM.

**Q.** What about the ED50 [4] of the same molecule?
**A.** Its ED50 is 2.1 mg/kg.

**Q.** And the ED90 [4]?
**A.** The ED90 was 3.2 mg/kg.

**Q.** And the ED50 [5]?
**A.** Its ED50 is 2.6 mg/kg.

**Q.** And the ED90 [5]?
**A.** The ED90 was 3.7 mg/kg.

**Q.** And the Activity [6]?
**A.** Its Activity is >40 mg/kg.

**Q.** What about the Activity [7] of the same molecule?
**A.** The Activity was 4.4.

**Q.** With `C=C[C@H]1CN2CC[C@H]1C[C@H]2[C@H](O)c1ccnc2ccc(OC)cc12` as the molecule, how does the Activity [7] read?
**A.** The Activity was 4.4.

**Q.** How did the Activity [8] turn out when `CC(C)(C)NCc1cc(Nc2ccnc3cc(Cl)ccc23)ccc1F` was run?
**A.** The Activity was “inactive”.

**Q.** How did the Activity [7] turn out when `OC(c1cc(C(F)(F)F)nc2c(C(F)(F)F)cccc12)C1CCCCN1` (stereo not drawn) was run?
**A.** Its Activity is 3.84.

**Q.** For `c1ccncc1`, which Activity [9] is on record?
**A.** The Activity was 2.24.
